Test [1] deals with T1, 5-hydroxytryptamine receptor 1A (Rattus norvegicus, UniProt P19327).
T1 sequence (P19327 whole entry): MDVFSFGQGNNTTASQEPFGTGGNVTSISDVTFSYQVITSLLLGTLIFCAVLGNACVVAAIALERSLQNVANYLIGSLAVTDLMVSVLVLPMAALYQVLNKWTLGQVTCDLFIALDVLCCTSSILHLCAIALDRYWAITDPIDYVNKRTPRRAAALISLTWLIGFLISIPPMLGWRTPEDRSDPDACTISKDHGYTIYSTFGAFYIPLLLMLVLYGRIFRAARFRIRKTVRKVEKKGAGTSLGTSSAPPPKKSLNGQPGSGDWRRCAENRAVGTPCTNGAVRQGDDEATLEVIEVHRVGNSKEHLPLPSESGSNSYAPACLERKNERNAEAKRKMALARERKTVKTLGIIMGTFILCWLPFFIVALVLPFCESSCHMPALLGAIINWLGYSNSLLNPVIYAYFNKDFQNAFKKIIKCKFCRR
Nature of the test: Binding affinity against 5-hydroxytryptamine 1A receptor using [3H]-8-OH-DPAT as radioligand. The method, boiled down: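 Rat hippocampal homogenate (5 mg tissue) with [3H]-8-OH-DPAT; 10 μM 8-OH-DPAT defines nonspecific binding. Buffer: 50 mM Tris-HCl, 0.5 mM Na2EDTA, 10 mM MgSO4, pH 7.4, 10 μM pargyline, 0.1% ascorbate.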

Test [2] deals with Serotonin 2 (5-HT2) receptor (Rattus norvegicus, UniProt P30994+P08909+P14842). Nature of the test: Binding affinity against 5-hydroxytryptamine 2 receptor using [3H]ketanserin as radioligand. Format: protein assay. A digest of the protocol: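 Rat brain tissue homogenized in 50 mM Tris-HCl, 0.5 mM Na2EDTA, 10 mM MgSO4, pH 7.4, and centrifuged twice at 30000g. Assay buffer adds 10 μM pargyline and 0.1% ascorbate.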

Bounds are passed on as bounds.

In the case of `CC(N)Cc1c[nH]c2ccccc12` (centres undefined), the Ki (as a rule, the equilibrium dissociation constant of an inhibitor or competing ligand from its target) in test [1] came out at 530 nM.

On to `COc1ccc2[nH]cc(CC(C)N)c2c1` (centres undefined), for which the Ki stood at 7 nM in test [1] and 345 nM in test [2].

In the case of `CCCn1cc(CC(C)N)c2ccccc21` (centres undefined), the Ki is 715 nM in test [1] and 1550 nM in test [2].

Consider `CC(N)Cc1cc[nH]c1` (centres undefined), for which the Ki in test [1] and in test [2] was more than 10000 nM in each case.

With `CCCCCc1cccc2c(CC(C)N)c[nH]c12` (centres undefined), the Ki in test [1] is 6850 nM; in test [2], 140 nM.

The compound `CCCn1cc(CC(C)N)c2cc(OC)ccc21` (centres undefined) registered a Ki in test [2] of 635 nM.

As to `CCCn1ccc(CC(C)N)c1` (centres undefined), the Ki in test [1] and in test [2] was more than 10000 nM in each case.

As to `CCCCCn1cc(CC(C)N)c2ccccc21` (centres undefined), the values for the Ki in test [1] and in test [2] were 2400 nM and 100 nM, respectively.

As for `CCCc1cccc2c(CC(C)N)c[nH]c12` (centres undefined), the Ki was 1000 nM in test [1] and 1040 nM in test [2].

In the case of `CCCCCCCCn1cc(CC(C)N)c2ccccc21` (centres undefined), the Ki came to 78 nM in test [1] and 280 nM in test [2].

`CC(N)Cc1cn(Cc2ccccc2)c2ccccc12` (centres undefined): the values for the Ki in test [1] and in test [2] were 30 nM and 160 nM, respectively.

`CCCCCn1ccc(CC(C)N)c1` (centres undefined): the inhibitory constant (Ki) in test [1] stood at 7500 nM; in test [2], 5200 nM.

As to `COc1ccc2c(c1)c(CC(C)N)cn2Cc1ccccc1` (centres undefined), the Ki was more than 10000 nM in test [1] and 250 nM in test [2].

(Values after ChEMBL document CHEMBL1124981, “Binding of indolylalkylamines at 5-HT2 serotonin receptors: examination of a hydrophobic binding region” (J Med Chem, 1990).)
